How the values were obtained:
Type in all cases: functional
HCT-116 = assay: Growth inhibition of human HCT116 cells at 10 uM relative to control; conditions: values are per cent of control
Outline: (§1)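 Single-dose preliminary screen in the NCI human cancer cell line panel, run by the NIH. Percent inhibition of cell line growth was calculated by comparison with untreated samples.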

HCT-15 = assay: Growth inhibition of human HCT15 cells at 10 uM relative to control; conditions: values are per cent of control; outline: as §1
HT-29 = assay: Growth inhibition of human HT-29 cells at 10 uM relative to control; conditions: values are per cent of control; outline: as §1
KM12 = assay: Growth inhibition of human KM12 cells at 10 uM relative to control; conditions: values are per cent of control; outline: as §1
SW-620 = assay: Growth inhibition of human SW620 cells at 10 uM relative to control; conditions: values are per cent of control
Outline: (§2)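 Single-dose NCI human tumour cell line screen, run by the NIH. Percent inhibition of cell line growth was calculated by comparison with untreated samples.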

BT-549 = assay: Growth inhibition of human BT549 cells at 10 uM relative to control; conditions: values are per cent of control; outline: as §1
[1] = Growth inhibition of human Hs 578T cells at 10 uM relative to control; conditions: values are per cent of control; outline: as §1
MCF7 = assay: Growth inhibition of human MCF7 cells at 10 uM relative to control; conditions: values are per cent of control; outline: as §1
MDA-MB-231 = assay: Growth inhibition of human MDA-MB-231 cells at 10 uM relative to control; conditions: values are per cent of control; outline: as §1
MDA-MB-435 = assay: Growth inhibition of human MDA-MB-435 cells at 10 uM relative to control; conditions: values are per cent of control; outline: as §1
MDA-MB-468 = assay: Growth inhibition of human MDA-MB-468 cells at 10 uM relative to control; conditions: values are per cent of control; outline: as §1
NCI/ADR-RES = assay: Growth inhibition of human NCI/ADR-RES cells at 10 uM relative to control; conditions: values are per cent of control; outline: as §1
T47D = assay: Growth inhibition of human T47D cells at 10 uM relative to control; conditions: values are per cent of control; outline: as §2
IGROV-1 = assay: Growth inhibition of human IGROV1 cells at 10 uM relative to control; conditions: values are per cent of control; outline: as §1
OVCAR-3 = assay: Growth inhibition of human OVCAR-3 cells at 10 uM relative to control; conditions: values are per cent of control; outline: as §1
OVCAR-4 = assay: Growth inhibition of human OVCAR4 cells at 10 uM relative to control; conditions: values are per cent of control; outline: as §1
OVCAR-5 = assay: Growth inhibition of human OVCAR5 cells at 10 uM relative to control; conditions: values are per cent of control; outline: as §1
OVCAR-8 = assay: Growth inhibition of human OVCAR8 cells at 10 uM relative to control; conditions: values are per cent of control; outline: as §1
CCRF-CEM = assay: Growth inhibition of human CCRF-CEM cells at 10 uM relative to control; conditions: values are per cent of control; outline: as §1
HL-60(TB) = assay: Growth inhibition of human HL-60(TB) cells at 10 uM relative to control; conditions: read-out: INH
Outline: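 Single-dose cell line screen run by the NCI (NIH) in its human cancer cell line panel, which includes the leukemia line HL-60(TB). Percent growth inhibition was calculated by comparison with untreated samples.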

K562 = assay: Growth inhibition of human K562 cells at 10 uM relative to control; conditions: values are per cent of control; outline: as §1
MOLT-4 = assay: Growth inhibition of human MOLT4 cells at 10 uM relative to control; conditions: values are per cent of control; outline: as §1
[2] = Growth inhibition of human RPMI8266 cells at 10 uM relative to control; conditions: values are per cent of control; outline: as §1
786-0 = assay: Growth inhibition of human 786-0 cells at 10 uM relative to control; conditions: values are per cent of control; outline: as §1
A498 = assay: Growth inhibition of human A498 cells at 10 uM relative to control; conditions: values are per cent of control; outline: as §1
ACHN = assay: Growth inhibition of human ACHN cells at 10 uM relative to control; conditions: values are per cent of control; outline: as §1
CAKI-1 = assay: Growth inhibition of human Caki1 cells at 10 uM relative to control; conditions: values are per cent of control; outline: as §1
SN12C = assay: Growth inhibition of human SN12C cells at 10 uM relative to control; conditions: values are per cent of control; outline: as §1
TK-10 = assay: Growth inhibition of human TK10 cells at 10 uM relative to control; conditions: values are per cent of control; outline: as §2
UO-31 = assay: Growth inhibition of human UO31 cells at 10 uM relative to control; conditions: values are per cent of control; outline: as §2
LOX IMVI = assay: Growth inhibition of human LOXIMVI cells at 10 uM relative to control; conditions: values are per cent of control; outline: as §1
M14 = assay: Growth inhibition of human M14 cells at 10 uM relative to control; conditions: values are per cent of control; outline: as §1
Malme-3M = assay: Growth inhibition of human MALME-3M cells at 10 uM relative to control; conditions: values are per cent of control; outline: as §1

## O=C(/C=C/c1cn(C/C=C/c2ccccc2)nn1)NO
HCT-116
  growth, % of control at 10 µM: -69%
HCT-15
  growth, % of control at 10 µM: 9.7%
HT-29
  growth, % of control at 10 µM: 12%
KM12
  growth, % of control at 10 µM: 8.61%
SW-620
  growth, % of control at 10 µM: -61.5%
BT-549
  growth, % of control at 10 µM: 43.3%
[1]
  growth, % of control at 10 µM: 26%
MCF7
  growth, % of control at 10 µM: 13.6%
MDA-MB-231
  growth, % of control at 10 µM: 20.9%
MDA-MB-435
  growth, % of control at 10 µM: 21.3%
MDA-MB-468
  growth, % of control at 10 µM: 45.8%
NCI/ADR-RES
  growth, % of control at 10 µM: -14.2%
T47D
  growth, % of control at 10 µM: -11.9%
IGROV-1
  growth, % of control at 10 µM: -13.8%
OVCAR-3
  growth, % of control at 10 µM: -16.2%
OVCAR-4
  growth, % of control at 10 µM: 55.7%
OVCAR-5
  growth, % of control at 10 µM: 1.43%
OVCAR-8
  growth, % of control at 10 µM: 1.24%
CCRF-CEM
  growth, % of control at 10 µM: 9.16%
HL-60(TB)
  growth, % of control at 10 µM: -5.68%
K562
  growth, % of control at 10 µM: -10.9%
MOLT-4
  growth, % of control at 10 µM: -7.12%
[2]
  growth, % of control at 10 µM: -13.9%
786-0
  growth, % of control at 10 µM: -36.1%
A498
  growth, % of control at 10 µM: -74.4%
ACHN
  growth, % of control at 10 µM: -51.2%
CAKI-1
  growth, % of control at 10 µM: 7.42%
SN12C
  growth, % of control at 10 µM: 25%
TK-10
  growth, % of control at 10 µM: -8.37%
UO-31
  growth, % of control at 10 µM: 0.73%
LOX IMVI
  growth, % of control at 10 µM: -72.6%
M14
  growth, % of control at 10 µM: 1.63%
Malme-3M
  growth, % of control at 10 µM: -28.7%

Source: ChEMBL document CHEMBL1140227, “Histone deacetylase inhibitors through click chemistry” (J Med Chem, 2008)
